How the values were obtained:
Format in all cases: functional, cell-based
[1] = Antiproliferative activity against human KB/HeLa cells by XTT assay
How it was run: (§1)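 XTT metabolic read-out. Cells seeded at 1 × 10³–8 × 10⁴ cells/well for logarithmic growth and exposed to graded concentrations for 48 h. At least two replicates. IC50 from nonlinear regression of dose-response curves. LT12/MDR: rat LT12 with ectopic human MDR-1. L1210/VCR: MDR-1 expressing, MRP-1 negative.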

SK-OV-3 = assay: Antiproliferative activity against human SKOV3 cells by XTT assay
How it was run: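 XTT metabolic-activity read-out of proliferation. Cells were seeded at 1 × 10³-8 × 10⁴ cells/well for logarithmic growth and exposed to a range of compound concentrations for 48 h. IC50 came from nonlinear regression of dose-response curves, with at least two replicates. The P388/Adr subline was doxorubicin-selected with elevated MDR-1.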

SF-268 = assay: Antiproliferative activity against human SF268 cells by XTT assay; how it was run: as §1
NCI-H460 = assay: Antiproliferative activity against human NCI-H460 cells by XTT assay; how it was run: as §1
RKO [2] = assay: Antiproliferative activity against human RKO cells by XTT assay
How it was run: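 RKO colon cells with ecdysone-inducible p27Kip1. Day 1: plated with or without 3 µM ponasterone A for 24 h, giving G1 arrest when induced (2 × 10⁴ cells/well induced; 6 × 10³ not induced). Day 2: compound added (DMSO control) for 48 h at 37 °C, then standard XTT. At least duplicate. IC50 by nonlinear regression.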

RKO [3] = assay: Antiproliferative activity against human RKO cells containing ecdysone-inducible expression vector of p27kipl by XTT assay
How it was run: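 RKO cells carried an ecdysone-inducible p27Kip1 vector and were tested with and without induction. On day 1 they were plated with or without 3 µM ponasterone A, which gives G1 arrest, at 2 × 10⁴ cells/well induced or 6 × 10³ not induced, then held 24 h at 37 °C. Compound was then added for 48 h at 37 °C, followed by a standard XTT assay. IC50 came from nonlinear regression, n ≥ 2.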

[4] = Cell cycle arrest in human KB/HeLa cells assessed as G2/M phase accumulation after 24 hrs by FACS analysis
How it was run: (§2)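 Subconfluent KB/HeLa cells exposed to a range of compound concentrations for 24 h at 37 °C, then detached and fixed in 70% ethanol. DNA stained with propidium iodide after RNase digestion and measured by flow cytometry. Cell-cycle phase fractions taken from cell cycle analysis software. At least two replicates.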

[5] = Cell cycle arrest in human KB/HeLa cells assessed as S phase accumulation at 0.3 nM after 24 hrs by FACS analysis; how it was run: as §2
[6] = Cell cycle arrest in human KB/HeLa cells assessed as G2/M phase accumulation at 0.3 nM after 24 hrs by FACS analysis; how it was run: as §2
[7] = Cell cycle arrest in human KB/HeLa cells assessed as G1 phase accumulation at 0.3 nM after 24 hrs by FACS analysis; how it was run: as §2
[8] = Cell cycle arrest in human KB/HeLa cells assessed as S phase accumulation at 1 nM after 24 hrs by FACS analysis; how it was run: as §2
[9] = Cell cycle arrest in human KB/HeLa cells assessed as G2/M phase accumulation at 1 nM after 24 hrs by FACS analysis; how it was run: as §2
[10] = Cell cycle arrest in human KB/HeLa cells assessed as G1 phase accumulation at 1 nM after 24 hrs by FACS analysis; how it was run: as §2
[11] = Cell cycle arrest in human KB/HeLa cells assessed as S phase accumulation at 3.16 nM after 24 hrs by FACS analysis; how it was run: as §2
[12] = Cell cycle arrest in human KB/HeLa cells assessed as G1 phase accumulation at 3.16 nM after 24 hrs by FACS analysis; how it was run: as §2
[13] = Cell cycle arrest in human KB/HeLa cells assessed as S phase accumulation at 10 nM after 24 hrs by FACS analysis; how it was run: as §2
[14] = Cell cycle arrest in human KB/HeLa cells assessed as G2/M phase accumulation at 10 nM after 24 hrs by FACS analysis; how it was run: as §2
[15] = Cell cycle arrest in human KB/HeLa cells assessed as G1 phase accumulation at 10 nM after 24 hrs by FACS analysis; how it was run: as §2
[16] = Cell cycle arrest in human KB/HeLa cells assessed as S phase accumulation at 31.6 nM after 24 hrs by FACS analysis; how it was run: as §2
[17] = Cell cycle arrest in human KB/HeLa cells assessed as G2/M phase accumulation at 31.6 nM after 24 hrs by FACS analysis; how it was run: as §2
[18] = Cell cycle arrest in human KB/HeLa cells assessed as G1 phase accumulation at 31.6 nM after 24 hrs by FACS analysis; how it was run: as §2
[19] = Cell cycle arrest in human KB/HeLa cells assessed as S phase accumulation at 100 nM after 24 hrs by FACS analysis; how it was run: as §2
[20] = Cell cycle arrest in human KB/HeLa cells assessed as G2/M phase accumulation at 100 nM after 24 hrs by FACS analysis; how it was run: as §2
[21] = Cell cycle arrest in human KB/HeLa cells assessed as G1 phase accumulation at 100 nM after 24 hrs by FACS analysis; how it was run: as §2
[22] = Cell cycle arrest in human KB/HeLa cells assessed as S phase accumulation at 316 nM after 24 hrs by FACS analysis; how it was run: as §2
[23] = Cell cycle arrest in human KB/HeLa cells assessed as G2/M phase accumulation at 316 nM after 24 hrs by FACS analysis; how it was run: as §2
[24] = Cell cycle arrest in human KB/HeLa cells assessed as G1 phase accumulation at 316 nM after 24 hrs by FACS analysis; how it was run: as §2
[25] = Cell cycle arrest in human KB/HeLa cells assessed as S phase accumulation at 0.1 nM after 24 hrs by FACS analysis; how it was run: as §2
[26] = Cell cycle arrest in human KB/HeLa cells assessed as G2/M phase accumulation at 0.1 nM after 24 hrs by FACS analysis; how it was run: as §2
[27] = Cell cycle arrest in human KB/HeLa cells assessed as G1 phase accumulation at 0.1 nM after 24 hrs by FACS analysis; how it was run: as §2
[28] = Cell cycle arrest in human KB/HeLa cells assessed as G2/M phase accumulation at 3.16 nM after 24 hrs by FACS analysis; how it was run: as §2

SMILES	EC50 [4] [nM]	Activity [5] [%]	Activity [6] [%]	Activity [7] [%]	Activity [8] [%]	Activity [9] [%]	Activity [10] [%]	Activity [11] [%]	Activity [12] [%]	Activity [13] [%]	Activity [14] [%]	Activity [15] [%]	Activity [16] [%]	Activity [17] [%]	Activity [18] [%]	Activity [19] [%]	Activity [20] [%]	Activity [21] [%]	Activity [22] [%]	Activity [23] [%]	further results
COc1cc2c(c(OC)c1OC)-c1ccc(OC)c(=O)cc1[C@@H](NC(C)=O)CC2 [COLCHICINE]	14	26.6	10.1	63.3	25.4	10	64.7	25.1	64.3	35.7	32.1	32.2	11.9	87.6	0.5	5.1	94.7	0.3	5.2	94.5	IC50 [1]: 10 nM; IC50 (SK-OV-3): 10 nM; IC50 (SF-268): 10 nM; IC50 (NCI-H460): 10 nM; IC50 (RKO [2]): 10 nM; IC50 (RKO [3]): > 3000 nM; Activity [24]: 0.3%
CC[C@]1(O)C[C@H]2CN(CCc3c([nH]c4ccccc34)[C@@](C(=O)OC)(c3cc4c(cc3OC)N(C=O)[C@H]3[C@@](O)(C(=O)OC)[C@H](OC(C)=O)[C@]5(CC)C=CCN6CC[C@]43[C@@H]65)C2)C1 [VINCRISTINE]	2.4	24	11.7	64.5	28.3	17.2	53.7	26	6.5	6.5	13.1	86.7	0.5	7.2	92.6	1	4.8	95.1	0.2	5.9	Activity [25]: 27.7%; Activity [26]: 11.1%; Activity [27]: 61.2%; Activity [28]: 65.8%; Activity [24]: 93.8%
